According to ChEMBL document CHEMBL1153431, “Potent inhibitors of pro-inflammatory cytokine production produced by a marine-derived bacterium” (J Med Chem, 2009):

Legend:
[1] = Inhibition of pro-inflammatory cytokine IL13 production in ovalbumin-stimulated BALB/c mouse TH2 cells after 48 hrs by sandwich-ELISA; format: functional, cell-based; conditions: TH2, 48 h
Outline: (§1)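 Splenocytes from female Balb-C mice (6-8 weeks) immunized subcutaneously weekly for four weeks with 25 µg OVA adsorbed to 1 mg alum in PBS. Cells in RPMI-1640 at 1.3 × 10^6 cells/mL, given compound in DMSO plus OVA allergen; DMSO and DMSO+OVA replicate wells as controls. After 48 h incubation, supernatant cytokine measured by colorimetric sandwich ELISA.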

[2] = Cytotoxicity against BALB/c mouse TH2 cells after 48 hrs by Trypan blue assay; format: cell-based; conditions: read-out: LD50
Outline: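 Splenocytes from OVA/alum-immunized female Balb-C mice (6-8 weeks) in RPMI-1640 at 1.3 × 10^6 cells/mL, exposed to compound in DMSO with OVA allergen for 48 h. Adherent cells stained with trypan blue and counted visually on a hemocytometer to assess viability.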

[3] = Inhibition of pro-inflammatory cytokine IL5 production in ovalbumin-stimulated BALB/c mouse TH2 cells after 48 hrs by sandwich-ELISA; format: functional, cell-based; conditions: TH2, 48 h; outline: as §1
[4] = Inhibition of pro-inflammatory cytokine IL1 production in ovalbumin-stimulated BALB/c mouse APC at 10 nM after 48 hrs by sandwich-ELISA relative to control; format: functional; set-up: scale not given: the % may be the effect or the level left; outline: as §1
[5] = Inhibition of pro-inflammatory cytokine TNFalpha production in ovalbumin-stimulated BALB/c mouse APC at 10 nM after 48 hrs by sandwich-ELISA relative to control; format: functional; set-up: scale not given: the % may be the effect or the level left; outline: as §1
[6] = Inhibition of pro-inflammatory cytokine IL5 production in ovalbumin-stimulated BALB/c mouse TH2 cells at 5 nM after 48 hrs by sandwich-ELISA relative to control; format: functional; set-up: scale not given: the % may be the effect or the level left
Outline: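 Splenocytes from female BALB/c mice (6-8 weeks) were used, taken after weekly subcutaneous immunisation for 4 weeks with 25 µg OVA on 1 mg alum in PBS. Cells were held at 1.3 × 10^6 cells/mL in RPMI-1640 and given compound in DMSO plus OVA for 48 h. Controls were DMSO ± OVA wells. Supernatant IL-5 was read by colorimetric sandwich ELISA.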

[7] = Therapeutic index, ratio of LD50 for BALB/c mouse TH2 cells to IC50 for pro-inflammatory cytokine production in BALB/c mouse TH2 cells; format: cell-based; conditions: read-out: TI
Outline: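 Splenocytes came from OVA/alum-immunised female BALB/c mice (25 µg OVA s.c. weekly for 4 weeks) and were held at 1.3 × 10^6 cells/mL in RPMI-1640. They were exposed to compound in DMSO with OVA for 48 h, with DMSO ± OVA control wells. Cytokines in the supernatant were measured by sandwich ELISA. Viability of adherent cells was scored by trypan blue hemocytometer counting.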

Row | SMILES | IC50 [1] [nM] | CC50 at 48 h [2] [nM] | IC50 [3] [nM] | Activity [4] [%] | Activity [5] [%] | Activity [6] [%] | selectivity ratio [7]
1 | CCCC[C@H]1C(=O)O[C@H](C)[C@H](NC(=O)c2cccc(NC=O)c2O)C(=O)O[C@@H](C)[C@@H]1OC(=O)c1ccccc1 [SPLENOCIN E] | 15.9 | > 570 | 16.6 | – | – | – | –
2 | CCCCCC[C@H]1C(=O)O[C@H](C)[C@H](NC(=O)c2cccc(NC=O)c2O)C(=O)O[C@@H](C)[C@@H]1OC(=O)c1ccccc1 [SPLENOCIN G] | 5.2 | > 550 | 5 | 85 | 75 | – | –
3 | CCCCC(C)C[C@H]1C(=O)O[C@H](C)[C@H](NC(=O)c2cccc(NC=O)c2O)C(=O)O[C@@H](C)[C@@H]1OC(=O)c1ccccc1 (some centres undefined) [SPLENOCIN H] | 5.1 | > 1600 | 4.3 | – | – | – | –
4 | C[C@@H]1OC(=O)[C@@H](NC(=O)c2cccc(NC=O)c2O)[C@@H](C)OC(=O)[C@H](Cc2ccccc2)[C@H]1OC(=O)c1ccccc1 [SPLENOCIN I] | 15.2 | > 540 | 15.8 | – | – | – | –
5 | C[C@@H]1C[C@H]2[C@@H]3CCC4=CC(=O)C=C[C@]4(C)[C@@]3(F)[C@@H](O)C[C@]2(C)[C@@]1(O)C(=O)CO [DEXAMETHASONE] | 5 | > 7100 | 5 | – | – | >80 | –
6 | CCC(C)C(=O)O[C@H]1[C@H](C)OC(=O)[C@@H](NC(=O)c2cccc(NC=O)c2O)[C@@H](C)OC(=O)[C@@H]1Cc1ccccc1 (some centres undefined) [SPLENOCIN C] | 7.3 | > 560 | 6.7 | – | – | – | –
7 | CC[C@H]1C(=O)O[C@H](C)[C@H](NC(=O)c2cccc(NC=O)c2O)C(=O)O[C@@H](C)[C@@H]1OC(=O)c1ccccc1 [SPLENOCIN D] | 43.7 | > 550 | 47.9 | – | – | – | –
8 | CC(C)C(=O)O[C@H]1[C@H](C)OC(=O)[C@@H](NC(=O)c2cccc(NC=O)c2O)[C@@H](C)OC(=O)[C@@H]1Cc1ccccc1 [SPLENOCIN B] | 1.6 | > 1700 | 1.8 | 85 | 75 | >80 | > 500
9 | CC(=O)O[C@H]1[C@H](C)OC(=O)[C@@H](NC(=O)c2cccc(NC=O)c2O)[C@@H](C)OC(=O)[C@@H]1Cc1ccccc1 [SPLENOCIN A] | – | > 1800 | 3.1 | – | – | – | –
10 | C[C@@H]1OC(=O)[C@@H](NC(=O)c2cccc(NC=O)c2O)[C@@H](C)OC(=O)[C@H](Cc2ccccc2)[C@H]1O [SPLENOCIN J] | 826 | > 6000 | 1020 | – | – | – | –
11 | CCCCC[C@H]1C(=O)O[C@H](C)[C@H](NC(=O)c2cccc(NC=O)c2O)C(=O)O[C@@H](C)[C@@H]1OC(=O)c1ccccc1 [SPLENOCIN F] | 6.8 | > 560 | 9.4 | – | – | – | –
